Measurements published in ChEMBL document CHEMBL2146474, “Synthesis and evaluation of the anti-proliferative and NF-κB activities of a library of simplified tylophorine analogs” (Bioorg Med Chem, 2012).
The source made the active and inactive calls. The calls are words filed in the database; no cut-off is given here.

What was measured:
A549 = assay: Growth inhibition in human A549 cells after 72 hrs by alamar blue assay; type: functional; conditions: A549, 72 h
In short: (§1)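 Cells harvested from exponential-phase culture and resuspended at 10⁵ cells/mL in growth medium with 10% FBS (RPMI1640, EMEM or DMEM; the DMEM also held penicillin, streptomycin and hygromycin), seeded in 96-well plates. Compounds from 10 mM DMSO stocks added in fresh medium across varying concentrations. Cultures grown a further 72 h, then alamarBlue added as read-out.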

MCF7 [1] = assay: Growth inhibition in human MCF7 cells after 72 hrs by alamar blue assay; type: functional; conditions: MCF7, 72 h
In short: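 MCF-7 cells from exponential-phase culture re-suspended in RPMI1640 with 10% FBS, adjusted to 10⁵ cells/mL and plated in 96-well plates. Compounds from 10 mM DMSO stocks were added in fresh medium across varying concentrations. Cells were grown a further 72 h, then alamarBlue was added as read-out.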

DU-145 = assay: Growth inhibition in human DU145 cells after 72 hrs by alamar blue assay; type: functional; conditions: DU-145, 72 h; in short: as §1
[2] = Inhibition of TNFalpha-induced NF-kappaB activation in human A549 cells after 30 mins by luciferase reporter gene assay; type: cell-based; conditions: A549, 0.5 h
In short: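 A549/NF-κB-luc reporter cells trypsinized, seeded at 5000 cells/well and left 24 h to attach. Compound in complete growth medium added 30 min before TNF-α (1:667 dilution in 1× PBS). After a further 7 h, Bright-Glo luciferin reagent added and luciferase activity read 2 min later.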

MCF7 [3] = assay: Cytotoxicity against human MCF7 cells assessed as growth inhibition at 5 uM after 72 hrs by alamar blue assay; type: functional; conditions: for inhibition of growth at 5 µM: MCF7, 72 h, read-out: GI

Compound: COc1cc2c3c(c4cc(OC)c(OC)cc4c2cc1OC)CN1CCCC1C3 (racemic) [(+/-)-TYLOPHORINE]
- GI50 (A549): 45 nM
- GI50 (MCF7 [1]): 42 nM
- GI50 (DU-145): 71 nM
- IC50 [2]: 30 nM

Compound: COc1cc2c3c(c4cc(OC)c(OC)cc4c2cc1OC)CN(Cc1cc(C)on1)CC3
- growth inhibition (GI) (MCF7 [3]): Active

Compound: COc1ccc(CN2CCc3c(c4cc(OC)c(OC)cc4c4cc(OC)c(OC)cc34)C2)cc1
- growth inhibition (GI) (MCF7 [3]): Active

Compound: COc1cc2c3c(c4cc(OC)c(OC)cc4c2cc1OC)CNCC3
- inhibition of growth at 5 µM (MCF7 [3]): 50%

Compound: COc1cc2c3c(c4cc(OC)c(OC)cc4c2cc1OC)CN(Cc1ccc([N+](=O)[O-])cc1)CC3
- growth inhibition (GI) (MCF7 [3]): Active

Compound: COc1cc2c3c(c4cc(OC)c(OC)cc4c2cc1OC)CN(Cc1ccccc1)CC3
- growth inhibition (GI) (MCF7 [3]): inactive

Compound: COc1ccccc1CN1CCc2c(c3cc(OC)c(OC)cc3c3cc(OC)c(OC)cc23)C1
- inhibition of growth at 5 µM (MCF7 [3]): 90%
- GI50 (A549): 1600 nM
- GI50 (MCF7 [1]): 600 nM
- GI50 (DU-145): 1500 nM
- IC50 [2]: 15000 nM

Compound: COc1cc2c3c(c4cc(OC)c(OC)cc4c2cc1OC)CN(CCN)CC3
- growth inhibition (GI) (MCF7 [3]): inactive

Compound: COc1cc2c3c(c4cc(OC)c(OC)cc4c2cc1OC)CN(Cc1cccc(OC)c1O)CC3
- growth inhibition (GI) (MCF7 [3]): Active
- GI50 (A549): 2100 nM
- GI50 (MCF7 [1]): 3000 nM
- GI50 (DU-145): 2100 nM
- IC50 [2]: 18900 nM

Compound: COc1cc2c3c(c4cc(OC)c(OC)cc4c2cc1OC)CN1CCC[C@@H]1C3 [TYLOPHORINE]
- GI50 (MCF7 [1]): 32 nM

Compound: COc1cc2c3c(c4cc(OC)c(OC)cc4c2cc1OC)CN(C)CC3
- inhibition of growth at 5 µM (MCF7 [3]): 50%

Compound: COc1cc2c3c(c4cc(OC)c(OC)cc4c2cc1OC)CN(Cc1c(OC)cccc1OC)CC3
- growth inhibition (GI) (MCF7 [3]): inactive

Compound: COc1cc2c3c(c4cc(OC)c(OC)cc4c2cc1OC)CN1CCC[C@H]1C3 [(S)-TYLOPHORINE]
- GI50 (MCF7 [1]): 42 nM

Compound: COc1cc2c3c(c4cc(OC)c(OC)cc4c2cc1OC)CN(Cc1ccccc1O)CC3
- growth inhibition (GI) (MCF7 [3]): Active

Compound: COc1cc2c3c(c4cc(OC)c(OC)cc4c2cc1OC)CN(Cc1ccc(CO)o1)CC3
- growth inhibition (GI) (MCF7 [3]): Active
